This is an account of results in ChEMBL document CHEMBL1671698, “Is the recommended once-daily dose of lamivudine optimal in West African HIV-infected children?” (Antimicrob Agents Chemother, 2010).

Series [1] is described as follows: Cmax in HIV-1 infected children aged 2.5 to 14 years at 8 mg/kg, po every 24 hrs coadministered with 240 mg/m2 of didanosine and efavirenz by HPLC. In kind it is ADME, organism-based. Also on record: dose 8 mg/kg, route oral. As to conditions: human, in vivo. The method in brief:
(§1)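 Treatment-naive children took once-daily oral lamivudine at 8 mg/kg (tablets or solution) at 6 p.m. without food, with didanosine 240 mg/m2 and weight-banded efavirenz. Blood was drawn after 15 days (38 children) or 2–5 months (11 children), either predose plus 1 and 3 h, or predose through 24 h. Plasma was kept at −70°C and assayed by HPLC-UV (LLOQ 0.025 mg/liter). Data were fitted with a two-compartment population model in NONMEM using FOCE.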

Series [2] is described as follows: AUC (0 to tau) in HIV-1 infected children aged 2.5 to 14 years at 8 mg/kg, po every 24 hrs coadministered with 240 mg/m2 of didanosine and efavirenz by HPLC. Type of series: ADME, organism-based. Also on record: dose 8 mg/kg, route oral. The conditions noted are these: human, plasma. Summed up:
as §1

A short description of series [3]: Cmax in HIV-1 infected children aged 6.9 years at 4 mg/kg, po every 12 hrs coadministered with nevirapine and stavudine by HPLC. In kind it is ADME, organism-based. Also on record: dose 4 mg/kg, route oral. As to conditions: human, in vivo.
A short description of series [4]: AUC (0 to tau) in HIV-1 infected children aged 6.9 years at 4 mg/kg, po every 12 hrs coadministered with nevirapine and stavudine by HPLC. As to conditions: human, plasma. Also on record: dose 4 mg/kg, route oral. In kind it is ADME, organism-based.
Series [5] can be described thus: Cmax in HIV-1 infected children aged 2.5 to 4.8 years at 4 mg/kg, po every 12 hrs by HPLC. In kind it is ADME, organism-based. Also on record: dose 4 mg/kg, route oral. The conditions noted are these: human, in vivo.
Series [6] in a line: AUC (0 to tau) in HIV-1 infected children aged 2.5 to 4.8 years at 4 mg/kg, po every 12 hrs by HPLC. In kind it is ADME, organism-based. Further details: dose 4 mg/kg, route oral. The conditions noted are these: human, plasma.
Series [7] is described as follows: Cmax in HIV-1 infected children aged 8.5 to 12.3 years at 4 mg/kg, po every 12 hrs by HPLC. In kind it is ADME, organism-based. Further details: dose 4 mg/kg, route oral. As to conditions: human, in vivo.
Series [8] in a line: AUC (0 to tau) in HIV-1 infected children aged 8.5 to 12.3 years at 4 mg/kg, po every 12 hrs by HPLC. In kind it is ADME, organism-based. Further details: dose 4 mg/kg, route oral. The conditions noted are these: human, plasma.
A short description of series [9]: Cmax in HIV-1 infected children aged 2.1 to 12.8 years at 4 mg/kg, po every 12 hrs coadministered with 8 mg/kg abacavir by HPLC. In kind it is ADME, organism-based. The conditions noted are these: human, in vivo. Further details: dose 4 mg/kg, route oral.
Series [10] in a line: AUC (0 to tau) in HIV-1 infected children aged 2.1 to 12.8 years at 4 mg/kg, po every 12 hrs coadministered with 8 mg/kg abacavir by HPLC. Type of series: ADME, organism-based. The conditions noted are these: human, plasma.
Series [11] is described as follows: AUC in HIV-1 infected children with body weight <17 kg at 8 mg/kg, po every 24 hrs coadministered with 240 mg/m2 of didanosine and efavirenz by HPLC. Type of series: ADME, organism-based. Further details: dose 8 mg/kg, route oral. The conditions noted are these: human, plasma.
The nature of series [12]: AUC in HIV-1 infected children with body weight >17 kg at 8 mg/kg, po every 24 hrs coadministered with 240 mg/m2 of didanosine and efavirenz by HPLC. Type of series: ADME, organism-based. Further details: dose 8 mg/kg, route oral. As to conditions: human, plasma.
A further series has as its system Homo sapiens. Briefly: AUC in HIV-1 infected children with body weight <17 kg at 10 mg/kg, po every 24 hrs coadministered with 240 mg/m2 of didanosine and efavirenz by HPLC. In kind it is ADME, organism-based, Plasma. Further details: dose 10 mg/kg, route oral. As to conditions: in vivo.
The nature of series [13]: Cmax in HIV-1 infected children aged 2.1 to 12.8 years at 8 mg/kg, po every 24 hrs coadministered with 8 mg/kg abacavir by HPLC. The conditions noted are these: human, in vivo.
Series [14] in a line: AUC (0 to tau) in HIV-1 infected children aged 2.1 to 12.8 years at 8 mg/kg, po every 24 hrs coadministered with 8 mg/kg abacavir by HPLC. The conditions noted are these: human, plasma.

Regarding `Nc1ccn([C@@H]2CS[C@H](CO)O2)c(=O)n1` [LAMIVUDINE], the maximum concentration (Cmax) (commonly the peak of the concentration-time curve) was determined as 1700 ng/mL in series [1]; 1330 ng/mL in series [3]; 980 ng/mL in series [5]; 1840 ng/mL in [7]; 1110 ng/mL in series [9]; 2090 ng/mL in series [13]. The AUC tau at 24 h in series [2] amounted to 7800 ng·h/mL; in series [14] it was 9800 ng·h/mL. For the same molecule, the AUC tau at 12 h in series [4] amounted to 5420 ng·h/mL; in series [6] it was 3710 ng·h/mL; in series [8], 6540 ng·h/mL; in series [10], 4440 ng·h/mL. Moreover, the area under the curve (AUC) (as a rule, concentration integrated over time) at 24 h in series [11] was 8100 ng·h/mL; in [12], 9100 ng·h/mL. The AUC in the series with Homo sapiens was 9800 ng·h/mL.
